# Screens as filed in PubChem BioAssay.
# NPY1 pot ag = potentiates or activates human NPY-Y1 receptor | P25929 | NPY-Y1 expressing cells, potentiator/agonist activation | activation, % at 3.6 µM | actives 0.37% (n = 220,000); in the data active = activation above about 33%, passing the limit was not always enough;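 note: cells stimulated with NPY at EC10 then isoproterenol at EC100; 0% = low agonist plus stimulus and 100% = saturating agonist plus stimulus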
# Target sequence (P25929 whole entry, looked up): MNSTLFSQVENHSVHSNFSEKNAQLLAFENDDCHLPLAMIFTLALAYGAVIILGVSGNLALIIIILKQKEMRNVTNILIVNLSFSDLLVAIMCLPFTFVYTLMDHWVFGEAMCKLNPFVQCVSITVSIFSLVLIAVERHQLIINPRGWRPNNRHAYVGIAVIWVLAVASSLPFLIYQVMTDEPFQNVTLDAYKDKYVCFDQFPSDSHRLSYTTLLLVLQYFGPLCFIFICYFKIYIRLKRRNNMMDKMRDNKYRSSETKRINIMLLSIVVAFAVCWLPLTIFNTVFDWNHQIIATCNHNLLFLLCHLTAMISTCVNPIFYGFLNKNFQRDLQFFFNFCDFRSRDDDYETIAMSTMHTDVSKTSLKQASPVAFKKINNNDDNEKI
# NPY2 pot ag = potentiators or agonists of human neuropeptide Y receptor Y2 | activation, % at 3.6 µM | cells expressing NPY-Y2, potentiator/agonist read-out | actives 0.45% (n = 220,000) | AID 1359 | P49146; in the data active = activation above about 27%;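 note: cells stimulated with NPY near EC25 plus isoproterenol at EC100; 0% = vehicle plus submaximal agonist and 100% = vehicle plus saturating agonist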
# NPY Y2 blocker = blocks the human neuropeptide Y Y2 receptor. NPY-Y2 expressing cells, antagonist mode. inhibition, % at 2.7 µM. actives 0.99% (n = 140,000);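 note: 0% = vehicle with agonist challenge and 100% = reference antagonist with challenge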
# NPY-Y1 antag = NPY-Y1 (human) receptor antagonism; actives 1% (n = 200,000); inhibition, % at 3.6 µM; HEK293-CNG Y1 cells, membrane potential fluorescence; NPY at EC95, then isoproterenol; AID 1040;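 active = inhibition above the campaign mean inhibition of all tested compounds plus 3 SD, cut at about 20% in these data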;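 note: 0% = DMSO wells given NPY plus isoproterenol and 100% = isoproterenol alone without NPY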
#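 Test system – HEK293 Y1/CNG channel cell line · Also added – NPY agonist 25 nM, then isoproterenol 1 µM plus Ro 20-1724 25 µM · Compound dosing – one concentration, 3.6 µM, in 0.4% DMSO · Schedule – compound incubation 1 h at room temperature, readout 45 min post-stimulation · Technique – fluorescence, membrane potential probe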
# NPY1 antag conf = confirmation of human neuropeptide Y receptor Y1 antagonists | shares compounds with NPY-Y1 antag | HEK293-CNG NPY-Y1, membrane potential fluorescence, cAMP; NPY challenge against isoproterenol-raised cAMP | inhibition, % at 3.6 µM | actives 21% (n = 1,200); in the data active = inhibition above about 20%;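 note: 0% = vehicle with agonist plus stimulus and 100% = stimulus alone without agonist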
# NPY2 antag ctr = counter-screen for NPY-Y1 antagonists: human NPY-Y2 antagonism | inhibition, % at 3.6 µM | actives 28% (n = 1,200) | HEK293 NPY-Y2 CNG membrane potential fluorescence; cells given NPY, then isoproterenol | AID 1255 | shares compounds with NPY-Y1 antag;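 note: 0% = DMSO with agonist challenge and 100% = reference antagonist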
# Active calls of the source: *; · = not tested or not shown. Most compounds without a hit are left out; they make up all but 1.9% or so of the library. Cut-off read from the data, not from the text of the source, unless noted: active = inhibition above about 17%; inactive = the rest.
SMILES,NPY1 pot ag,NPY2 pot ag,NPY Y2 blocker,NPY-Y1 antag,NPY1 antag conf,NPY2 antag ctr
Cc1cccc(C(=O)Nc2cccc(OC(=O)c3cccc(C)c3)c2)c1,-3,-24,17,27*,17,11
CC(=O)Nc1ccc(NC(=O)C(C)Sc2nnc(-c3cccs3)o2)cc1 (stereo not given),-5,-2,·,·,·,·
COC(=O)C1=C(Nc2ccc(C)cc2)C=C(C)C(C(=O)OC)C1c1cccc(OC)c1 (stereo not given),-72,-25,10,24*,11,11
CCOc1ccccc1NC(=O)NC(C)c1ccncc1 (stereo not given),-5,10,·,6,·,·
Brc1ccc(-c2noc(COc3ccc4ccccc4c3)n2)o1,-70,-49,14,29*,17,10
COc1ccc(N(C)S(=O)(=O)c2cccc(C(=O)N(C)Cc3ccc(C)o3)c2)cc1,-9,-14,·,31*,7,16
Cc1cccc(C)c1NC(=O)c1c(C)nn(-c2ccccc2)c1Cl,-1,11,2,32*,5,2
Cc1oc2c(c1C(=O)c1ccc(Cl)cc1)C(=O)C(=O)c1ccccc1-2,-22,1,9,26*,9,12
CCn1c(=O)c(C(=O)CN(C)Cc2cccc(OC)c2OC)c(N)n(Cc2ccccc2)c1=O,-12,-5,4,8,·,·
COc1ccccc1C1(O)CCN(CC(=O)Nc2nc(-c3ccccc3)cs2)CC1,29,5,·,3,·,·
CC(C)CCNC(=O)/C=C/c1ccc(Br)cc1,-25,-12,15,20*,8,5
CSc1nc(Oc2ccc(F)cc2)c2ccccc2n1,-23,-19,11,23*,6,9
N/C(=N\OC(=O)c1ccc(Cl)cc1)c1ccc(Cl)cc1,2,3,0,7,·,·
CCN1/C(=C/c2sc(-c3ccccc3C)c[n+]2C)Sc2ccccc21,-10,21,·,40*,28*,15
CS(=O)(=O)c1nc(-c2ccco2)cc(C(F)(F)F)n1,-57,-6,8,24*,11,46*
O=C(CSc1nnc(-c2ccccc2)n1-c1ccccc1)c1ccc[nH]1,20,14,4,2,·,·
CCOC(=O)COc1ccc2c(c1)c(C(=O)OCC)c(C)n2CC,-13,-20,10,5,·,·
CS(=O)(=O)N1CCN(c2ccccc2NC(=O)c2ccc(-c3ccc(Cl)cc3Cl)o2)CC1,-4,-21,3,14,·,·
Cc1c(NS(=O)(=O)c2ccc3c(c2)Cc2ccccc2-3)c(=O)n(-c2ccccc2)n1C,-21,-27,·,14,·,·
Cc1c(N2C(=O)CSC2=S)c(=O)n(-c2ccccc2)n1C,2,0,·,26*,0,2
COc1ccccc1OCC(=O)Nc1cccc(-c2nc3ccccc3o2)c1,-67,-27,14,20*,16,10
O=C(OCCN1C(=O)c2ccccc2C1=O)c1cc(=O)[nH]c2ccccc12,-8,-11,1,6,·,·
COc1ccc(-c2cc(C(F)(F)F)n3nc(C(=O)NCc4ccco4)cc3n2)cc1,-34,-16,3,24*,6,6
O=C(c1cccc(C(F)(F)F)c1)C1CCCN(Cc2cccc(OCCO)c2)C1 (stereo not given),-7,-13,·,4,·,·
CCOC(=O)c1cnc2ccc(C(=O)OC)cc2c1Nc1ccc2c(c1)OCCO2,-9,-7,2,2,·,·
SMILES,NPY1 pot ag,NPY2 pot ag,NPY Y2 blocker,NPY-Y1 antag,NPY1 antag conf,NPY2 antag ctr
CC1CCCCN1c1nc2nonc2nc1N1CCCCC1C (stereo not given),18,5,6,7,·,·
CCCCCOCC1CC(C/C(C)=N/NC(N)=S)C(=O)O1 (stereo not given),-9,11,2,3,·,·
O=C(c1cc2sccc2n1Cc1ccc(F)cc1)N1CCCc2ccccc21,-30,-10,15,24*,12,19*
CC(C)c1ccc(SCc2noc(C(=O)NCC3CCCO3)c2C(=O)O)cc1 (stereo not given),-14,-38,9,24*,10,10
CC(C)CN1CCN(Cc2cccn2-c2ccc(Cl)cn2)CC1CCO (stereo not given),-19,-21,·,33*,8,8
Cc1cc(C)c(C#N)c(SCC(=O)c2cc(C)n(CCc3ccccc3)c2C)n1,-10,4,1,24*,10,11
Cc1ccc(N/N=C(\C#N)C(=O)c2ccsc2)cc1,8,-1,·,·,·,·
O=C(/C=C/c1ccccc1)NCCSCc1ccc(Cl)cc1,-43,-35,13,21*,6,10
O=C(Cn1ncc2c1-c1ccccc1OC2)N1CCN(Cc2ccc3c(c2)OCO3)CC1,-25,-3,1,7,·,·
O=C(NCc1cccnc1)/C(=C/c1ccc(-c2ccc(Cl)cc2)o1)S(=O)(=O)c1ccccc1,-35,-29,13,25*,9,22*
COc1ccc(S(=O)(=O)N(C)c2ccc(C(=O)N3CCC(C(N)=O)CC3)cc2)cc1OC,-3,-15,·,-3,·,·
O=C(O)CCCCCN1C(=O)C2CCCCC2C1=O (stereo not given),-5,14,3,5,·,·
CCCn1c(SCC(=O)Nc2ccccc2C(=O)OC)nc2c1c(=O)n(C)c(=O)n2C,3,0,3,-2,·,·
COc1cc(/C=C/C(=O)NC(C)CCc2ccccc2)cc(OC)c1OC (stereo not given),-18,-9,5,22*,6,10
CN(C)S(=O)(=O)Oc1cccc(C(=O)Nc2ccccc2Cl)c1,-7,6,2,-2,·,·
Cc1ccc(CSc2nc3ccccc3c(=O)n2Cc2ccco2)cc1,-36,-6,11,28*,6,14
CC(C)CCN1CCN(CCCn2cccn2)CC1CCO (stereo not given),2,2,·,-3,·,·
Cc1cc(C)c(S(=O)(=O)Nc2ccc3c4c(cccc24)CC3)c(C)c1,-64,-51,8,23*,9,37*
Cc1cc(=O)oc2cc(OCc3nnc(-c4ccccc4Br)o3)ccc12,-6,-5,13,26*,4,8
O=C(COC(=O)c1cc(-c2ccccn2)nc2ccccc12)Nc1ncc(C(F)(F)F)cc1Cl,-3,-1,·,·,·,·
FC(F)(F)c1cc(-c2ccco2)nc(-n2nc(C(F)(F)F)cc2C2CC2)n1,-31,-5,17,21*,14,10
O=C(Nc1ccc(F)cc1)c1sccc1SCc1cccc(C(F)(F)F)c1,-15,-32,13,25*,9,10
